One experiment concerns HeLa. In words: Antiproliferative activity, HeLa cells. Particulars: read-out: HeLa IC50. The class given is cell-based. A digest of the protocol: (§1)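 Cells seeded at 1000 per well in RPMI-1640 with 10% FBS and left 24 h before adding diluted test compound. After 96 h exposure, viability was read by CellTiter-Glo luminescence. Readings were normalised as % of untreated cells and IC50 derived. n = 3, values averaged.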

The next experiment concerns HepG2. Kind of experiment: Antiproliferative activity, HepG2 cells. Type of experiment: cell-based. Particulars: read-out: HepG2 IC50. Summed up: as §1

Results on one compound are retold here after publication PMC12828150 (Acta Pharmaceutica Sinica. B, 2025).

The term IC50 denotes the concentration that inhibits the measured activity by half.

On to `CN1CCC(NC2CCc3[nH]c4c(C(N)=O)ccc(-c5ccccc5Cl)c4c3C2)CC1` (centres unmarked) [WJ0909], for which the results for the half-maximal inhibitory concentration (IC50) with HeLa and with HepG2 were 17 nM and 24 nM, respectively.
